# Legend:
# [1] = target: T1, Polyunsaturated fatty acid lipoxygenase ALOX15B (Rattus norvegicus, UniProt Q8K4F2); test: Inhibitory activity against 15-lipoxygenase in rat polymorphonuclear leukocytes; type: cell-based
# T1 sequence (Q8K4F2 whole entry): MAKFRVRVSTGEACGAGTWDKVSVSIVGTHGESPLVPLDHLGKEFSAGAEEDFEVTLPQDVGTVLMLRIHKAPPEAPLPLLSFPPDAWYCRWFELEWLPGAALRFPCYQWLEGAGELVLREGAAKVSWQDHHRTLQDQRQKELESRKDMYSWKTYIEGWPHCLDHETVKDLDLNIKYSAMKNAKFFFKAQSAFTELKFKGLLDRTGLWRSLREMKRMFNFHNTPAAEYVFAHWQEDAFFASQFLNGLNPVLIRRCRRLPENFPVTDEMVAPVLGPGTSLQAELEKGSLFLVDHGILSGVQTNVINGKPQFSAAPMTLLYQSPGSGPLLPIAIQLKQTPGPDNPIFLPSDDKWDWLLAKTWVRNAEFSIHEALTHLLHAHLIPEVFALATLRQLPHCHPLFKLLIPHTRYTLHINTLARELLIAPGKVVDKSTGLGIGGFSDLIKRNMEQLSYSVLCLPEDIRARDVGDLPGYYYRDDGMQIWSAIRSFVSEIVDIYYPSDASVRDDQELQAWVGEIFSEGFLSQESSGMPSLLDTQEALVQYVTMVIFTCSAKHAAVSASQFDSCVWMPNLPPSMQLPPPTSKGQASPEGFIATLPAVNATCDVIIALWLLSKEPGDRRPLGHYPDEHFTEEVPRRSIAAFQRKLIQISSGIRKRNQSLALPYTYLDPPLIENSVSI
# Method in brief: (§1)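 Heparinized rat blood; PMNLs isolated by Ficoll/Hypaque gradient and hypotonic hemolysis, washed thrice in Hanks' solution, resuspended at 2 × 10^7 cells/mL in 1/15 M phosphate buffer pH 8.2 (>94% neutrophils, <1% platelets). Cells sonicated at 4 °C, given 1 mM CaCl2, incubated with [14C]arachidonic acid (0.2 µCi) 20 min at 37 °C; stopped by HCl acidification to pH 3.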
# [2] = target: 12-lipoxygenase (Rattus norvegicus, UniProt F1LQ70); test: Inhibitory activity against 12-lipoxygenase in rat platelet rich plasma; type: cell-free
# [3] = target: T2, Polyunsaturated fatty acid 5-lipoxygenase (Rattus norvegicus, UniProt P12527); test: Inhibitory activity against 5-lipoxygenase in rat polymorphonuclear leukocytes; type: cell-based; method in brief: as §1
# T2 sequence (P12527 whole entry): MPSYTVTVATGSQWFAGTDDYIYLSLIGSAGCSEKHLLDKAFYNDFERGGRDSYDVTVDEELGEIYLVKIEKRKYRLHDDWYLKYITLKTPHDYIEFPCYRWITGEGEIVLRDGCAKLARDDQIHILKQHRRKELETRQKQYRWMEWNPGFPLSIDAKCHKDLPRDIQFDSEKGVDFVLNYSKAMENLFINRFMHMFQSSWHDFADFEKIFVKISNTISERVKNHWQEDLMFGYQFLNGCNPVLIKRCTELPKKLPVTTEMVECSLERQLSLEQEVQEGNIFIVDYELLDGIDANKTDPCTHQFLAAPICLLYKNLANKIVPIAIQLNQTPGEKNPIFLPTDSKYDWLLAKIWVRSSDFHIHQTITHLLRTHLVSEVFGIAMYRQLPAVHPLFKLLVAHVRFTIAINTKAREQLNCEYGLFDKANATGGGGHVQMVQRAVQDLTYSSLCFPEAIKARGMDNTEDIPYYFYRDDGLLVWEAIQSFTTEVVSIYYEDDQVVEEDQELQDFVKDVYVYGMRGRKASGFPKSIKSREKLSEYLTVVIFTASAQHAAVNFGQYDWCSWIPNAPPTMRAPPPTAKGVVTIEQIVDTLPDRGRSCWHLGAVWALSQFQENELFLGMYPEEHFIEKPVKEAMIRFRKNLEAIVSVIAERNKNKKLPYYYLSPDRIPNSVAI
# Sequence of 12-lipoxygenase (F1LQ70 whole entry, looked up): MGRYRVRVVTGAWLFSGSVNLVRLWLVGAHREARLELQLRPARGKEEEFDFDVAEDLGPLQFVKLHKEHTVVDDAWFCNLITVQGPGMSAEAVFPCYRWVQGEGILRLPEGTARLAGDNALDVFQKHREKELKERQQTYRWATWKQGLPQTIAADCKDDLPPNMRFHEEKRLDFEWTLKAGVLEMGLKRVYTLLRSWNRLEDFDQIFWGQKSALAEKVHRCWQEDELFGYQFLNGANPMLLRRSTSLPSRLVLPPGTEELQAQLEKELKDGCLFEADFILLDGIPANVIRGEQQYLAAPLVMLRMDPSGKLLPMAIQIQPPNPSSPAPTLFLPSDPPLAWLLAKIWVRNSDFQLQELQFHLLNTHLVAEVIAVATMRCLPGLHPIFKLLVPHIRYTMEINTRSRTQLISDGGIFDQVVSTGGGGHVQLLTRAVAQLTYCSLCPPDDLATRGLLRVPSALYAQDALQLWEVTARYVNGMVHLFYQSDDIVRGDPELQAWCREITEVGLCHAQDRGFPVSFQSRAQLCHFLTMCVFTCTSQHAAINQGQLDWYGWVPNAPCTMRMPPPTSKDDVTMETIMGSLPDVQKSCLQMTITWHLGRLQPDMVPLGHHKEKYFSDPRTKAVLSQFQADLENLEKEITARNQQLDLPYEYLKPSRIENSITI
SMILES,IC50 [1],IC50 [2],IC50 [3]
O=c1cc(-c2ccccc2)oc2cc(O)c(O)c(O)c12 [BAICALEIN],260 nM,15 nM,–
COc1ccccc1CCOC(=O)/C(C#N)=C/c1ccc(O)c(O)c1,1620 nM,64 nM,140 nM
N#C/C(=C\c1ccc(O)c(O)c1)C(=O)OCCc1ccccc1,430 nM,51 nM,160 nM
CCOC(=O)/C(C#N)=C/c1ccc(O)c(O)c1,330 nM,33 nM,> 10000 nM
N#C/C(=C\c1ccc(O)c(O)c1)C(=O)OCCc1cccs1,500 nM,13 nM,90 nM
N#C/C(=C\c1ccc(O)c(O)c1)C(=O)OCCCc1cccnc1,3930 nM,470 nM,> 10000 nM

# Next, values leading:
IC50 [1],IC50 [2],IC50 [3],SMILES
3330 nM,63 nM,1890 nM,N#C/C(=C\c1ccc(O)c(O)c1)C(=O)OC/C=C/c1ccccc1
> 10000 nM,180 nM,> 10000 nM,N#C/C(=C\c1ccc(O)c(O)c1)C(=O)OCCCCCCCCn1ccnc1
1400 nM,53 nM,160 nM,N#C/C(=C\c1ccc(O)c(O)c1)C(=O)OCCCc1ccccc1
3590 nM,470 nM,220 nM,N#C/C(=C\c1ccc(O)c(O)c1)C(=O)OCCCCc1ccccc1

# Reference: ChEMBL document CHEMBL1125679, “Novel caffeic acid derivatives: extremely potent inhibitors of 12-lipoxygenase” (J Med Chem, 1991)
